Experimental data: ChEMBL document CHEMBL1138753, “Synthesis and biological activity of analogues of the antimicrotubule agent N,beta,beta-trimethyl-L-phenylalanyl-N(1)-[(1S,2E)-3-carboxy-1-isopropylbut-2-enyl]- N(1),3-dimethyl-L-valinamide (HTI-286)” (J Med Chem, 2004)

How the values were obtained:
KB [1] = assay: Concentration required to inhibit tumor cell growth in KB-V1 cells; type: functional, cell-based; settings: Homo sapiens
How it was run: (§1)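 Cytotoxicity was measured in paclitaxel-sensitive KB-3-1 cells and in KB-8-5 and KB-V1 cells, which express moderate and high P-glycoprotein respectively. Result is the average IC50 (nM) ± SEM; SEM is omitted where it is below 10% of the average.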

KB [2] = assay: Concentration required to inhibit tumor cell growth in KB-8-5 cells; type: functional, cell-based, Homo sapiens; settings: Homo sapiens, KB; how it was run: as §1
Mus musculus [3] = assay: Minimum tolerated dose was evaluated in lox melanoma human tumor graft model in athymic mice when administered intravenously
Mus musculus [4] = assay: Minimum effective dose was evaluated in lox melanoma human tumor graft model in athymic mice when administered intravenously; settings: iv, read-out: MED
Tubulin beta-1 chain [5] = target: T1, Tubulin beta-1 chain (Homo sapiens, UniProt Q9H4B7); assay: Percent inhibition of tubulin polymerization at 0.3 uM concentration; type: functional
T1 sequence (Q9H4B7 whole entry): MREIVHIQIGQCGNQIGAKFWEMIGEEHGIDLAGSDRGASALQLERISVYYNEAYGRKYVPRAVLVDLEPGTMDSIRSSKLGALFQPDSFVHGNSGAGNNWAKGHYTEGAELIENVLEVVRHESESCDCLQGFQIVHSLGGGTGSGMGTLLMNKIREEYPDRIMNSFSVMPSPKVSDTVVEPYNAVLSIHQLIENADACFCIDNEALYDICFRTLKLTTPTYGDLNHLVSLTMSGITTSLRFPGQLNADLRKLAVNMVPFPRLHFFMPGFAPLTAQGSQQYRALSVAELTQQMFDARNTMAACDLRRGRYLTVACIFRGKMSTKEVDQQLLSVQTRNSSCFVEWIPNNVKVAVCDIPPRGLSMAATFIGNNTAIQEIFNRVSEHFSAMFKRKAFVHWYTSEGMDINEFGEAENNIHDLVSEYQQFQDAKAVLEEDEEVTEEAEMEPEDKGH

[6] = Concentration required to inhibit tumor cell growth in KB-3-1 cells; type: functional, cell-based, Homo sapiens; settings: Homo sapiens, KB 3-1; how it was run: as §1
HCT-15 = assay: Inhibitory concentration against HCT-15 cells was evaluated; type: functional, cell-based; settings: Homo sapiens
How it was run: (§2)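 Cytotoxicity panel covered tumor lines differing in P-glycoprotein expression. Lox melanoma and KM20 have none; NCI-H1299, HCT-15 and S1 express it. Result is the average IC50 (nM) ± SEM.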

LOX IMVI = assay: Inhibitory concentration against Lox melanoma cells; type: functional, cell-based; settings: Homo sapiens; how it was run: as §2
Tubulin beta-1 chain [7] = target: T1, Tubulin beta-1 chain; assay: Binding affinity towards tubulin
NCI-H1299 = assay: Inhibitory concentration against NCI-H1299 cells was evaluated; type: functional, cell-based; settings: Homo sapiens; how it was run: as §2
[8] = Inhibitory concentration against KM20 cells was evaluated; type: functional, cell-based, Homo sapiens; how it was run: as §2
[9] = Inhibitory concentration against S1 cells was evaluated; type: functional, cell-based; how it was run: as §2
Tubulin beta-1 chain [10] = target: T1, Tubulin beta-1 chain; assay: Binding affinity towards tubulin; d = weak binding
Tubulin beta-1 chain [11] = target: T1, Tubulin beta-1 chain; assay: Binding affinity towards tubulin; e = no evidence for binding
KB 3-1 = assay: Inhibitory concentration against KB-3-1 cells was evaluated; type: functional, cell-based; settings: Homo sapiens
How it was run: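 Cytotoxicity was measured in paclitaxel-sensitive KB-3-1 human carcinoma cells. The value is the average IC50 in nM ± SEM; where no SEM is given, it is under 10% of the average.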

| Kd (Tubulin beta-1 chain [10]) | IC50 (KB 3-1) [nM] | Structure (SMILES) | IC50 (KB [1]) [nM] | IC50 (KB [2]) [nM] | MTD (Mus musculus [3]) [mg/kg] | minimal effective dose (Mus musculus [4]) [mg/kg] | inhibition (Tubulin beta-1 chain [5]) [%] | IC50 [6] [nM] | IC50 (HCT-15) [nM] | IC50 (LOX IMVI) [nM] | Kd (Tubulin beta-1 chain [7]) [nM] | IC50 (NCI-H1299) [nM] | IC50 [8] [nM] | IC50 [9] [nM] | Kd (Tubulin beta-1 chain [11]) |
| --- | --- | --- | --- | --- | --- | --- | --- | --- | --- | --- | --- | --- | --- | --- | --- |
|  |  | CN[C@H](C(=O)N[C@H](C(=O)N(C)[C@H](/C=C(\C)C(=O)N1CCN(C)CC1)C(C)C)C(C)(C)C)C(C)(C)c1ccccc1 | 2330 | 60 | 15 | 3 | 69 | 33 |  |  |  |  |  |  |  |
|  |  | CN[C@H](C(=O)N[C@H](C(=O)N(C)[C@H](/C=C(\C)C(=O)O)C(C)C)C(C)(C)SC)C(C)(C)c1ccccc1 | 303 | 7.1 |  | 0.5 | 76 | 2.7 | 18.6 | 3 | 700 | 15.8 | 6 |  |  |
|  |  | CN[C@H](C(=O)N[C@H](C(=O)N(C)[C@H](/C=C(\C)C(=O)O)C(C)C)C(C)(C)C)C(C)(C)c1ccccc1 [TALTOBULIN] | 77.4 |  | 1.6 | 0.2 | 88 |  | 4.2 | 1.4 | 260 | 6.8 | 1.8 | 3.7 |  |
|  |  | CN[C@H](C(=O)N[C@H](C(=O)N(C)[C@H](/C=C(\C)C(=O)N1CCOCC1)C(C)C)C(C)(C)C)C(C)(C)c1ccccc1 | 1190 | 75 |  | 3 | 69 | 42 |  |  |  |  |  |  |  |
|  |  | CN[C@H](C(=O)N[C@H](C(=O)N(C)[C@H](/C=C(\C)C(=O)O)C(C)C)C(C)(C)C)C(C)(C)C1CCCCC1 | 155 | 5.7 |  | 1 | 93 | 3.9 |  |  | 1200 |  |  |  |  |
|  |  | CN[C@H](C(=O)N[C@H](C(=O)N(C)[C@H](/C=C(\C)C(=O)O)C(C)C)C(C)C)C(C)(C)c1ccccc1 | 288 | 11 | >3 | 0.7 | 78 | 5.2 |  |  |  |  |  |  |  |
|  |  | CC/C(=C\[C@H](C(C)C)N(C)C(=O)[C@@H](NC(=O)[C@@H](NC)C(C)(C)c1ccccc1)C(C)(C)C)C(=O)O | 513 | 14 |  | 2 | 83 | 5.4 | 20.8 | 6.3 |  | 19.3 | 6.6 |  |  |
|  |  | CCOC(=O)/C(C)=C/[C@H](C(C)C)N(C)C(=O)[C@@H](NC(=O)[C@@H](NC)C(C)(C)c1ccccc1)C(C)(C)C | 1870 | 499 |  | 0.4 | 97 | 34 | 575 | 13.9 | 4000 | 100 |  |  |  |
|  |  | CN[C@H](C(=O)N[C@H](C(=O)N[C@H](/C=C(\C)C(=O)O)C(C)C)C(C)(C)C)C(C)(C)c1ccccc1 | > 3000 | 130 |  |  | 79 | 43 | 204 | 23 |  | 54 |  |  |  |
|  |  | C/C(=C\[C@H](C(C)C)N(C)C(=O)[C@@H](NC(=O)[C@@H](N(C)CCO)C(C)(C)c1ccccc1)C(C)(C)C)C(=O)O | > 3000 | 62 |  |  | 72 | 45 |  |  | 1000 |  |  |  |  |
| Weak binding |  | CN[C@@H](C(=O)N[C@H](C(=O)N(C)[C@H](/C=C(\C)C(=O)O)C(C)C)C(C)(C)C)C(C)(C)c1ccccc1 (single isomer, unassigned) | 879 | 39 |  |  | 91 | 28 | 58 | 37 |  | 79 |  |  |  |
|  |  | CN[C@H](C(=O)N[C@H](C(=O)N(C)[C@H](C[C@@H](C)C(=O)O)C(C)C)C(C)(C)C)C(C)(C)c1ccccc1 | 1320 | 19.1 |  |  | 99 | 8.5 |  |  | 4000 |  |  |  |  |
|  |  | CCCC[C@@H](/C=C(\C)C(=O)O)N(C)C(=O)[C@@H](NC(=O)[C@@H](NC)C(C)(C)c1ccccc1)C(C)(C)C | > 3000 | 78 |  |  | 52 | 36 |  |  |  | 268 | 53 |  |  |
|  |  | CNC(=O)/C(C)=C/[C@H](C(C)C)N(C)C(=O)[C@@H](NC(=O)[C@@H](NC)C(C)(C)c1ccccc1)C(C)(C)C | 1590 | 129 |  |  | 78 | 68 | 25.5 |  |  | 90 |  | 657 |  |
|  |  | CN[C@H](C(=O)N[C@H](C(=O)N(C)[C@H](/C=C(\C)C(=O)O)C(C)C)C(C)(C)C)C(C)(C)c1ccc(OC)cc1 | 143 | 4.1 | 1.6 | 0.1 | 91 | 1.4 | 6.9 | 1.1 | 700 | 10 |  | 7.3 |  |
|  |  | C/C(=C\[C@H](C(C)C)N(C)C(=O)[C@@H](NC(=O)[C@@H](C)C(C)(C)c1ccccc1)C(C)(C)C)C(=O)O | > 3000 | 639 |  |  | 94 | 561 | 1200 | 1380 |  | 1070 |  |  | No evidence for binding |
|  |  | C/C(=C\[C@H](C(C)C)N(C)C(=O)[C@@H](NC(=O)[C@@H](NCc1ccccc1)C(C)(C)c1ccccc1)C(C)(C)C)C(=O)O | > 3000 | 1880 |  |  | 55 | 1790 |  |  |  |  |  |  |  |
|  |  | C/C(=C\[C@H](C(C)C)N(C)C(=O)[C@@H](NC(=O)[C@@H](O)C(C)(C)c1ccccc1)C(C)(C)C)C(=O)O | > 3000 | > 3000 |  |  | 21 | > 3000 |  |  |  |  |  |  |  |
|  |  | CCN(C(=O)[C@@H](NC(=O)[C@@H](NC)C(C)(C)c1ccccc1)C(C)(C)C)[C@H](/C=C(\C)C(=O)O)C(C)C | > 3000 | 197 |  |  | 11 | 109 |  |  |  |  |  |  |  |
|  | 3.9 | CC(=O)O[C@H]1C(=O)[C@@]2(C)[C@H]([C@H](OC(=O)c3ccccc3)[C@]3(O)C[C@H](OC(=O)[C@H](O)[C@@H](NC(=O)c4ccccc4)c4ccccc4)C(C)=C1C3(C)C)[C@]1(OC(C)=O)CO[C@@H]1C[C@@H]2O [PACLITAXEL] |  |  |  |  |  |  | 438 | 17.3 |  | 37.7 | 8.9 | 92 |  |
|  |  | C/C(=C\[C@H](C(C)C)N(C)C(=O)[C@@H](NC(=O)[C@@H](N(C)C)C(C)(C)c1ccccc1)C(C)(C)C)C(=O)O | 116 | 3.7 |  | 1 | 93 | 1.6 |  |  |  |  |  |  |  |
|  |  | CN[C@H](C(=O)N[C@H](C(=O)N(C)[C@@H](/C=C(\C)C(=O)O)C(C)C)C(C)(C)C)C(C)(C)c1ccccc1 (single isomer, unassigned) | > 3000 | 1650 |  |  | 0 | 605 |  |  |  |  |  |  |  |
|  |  | CO[C@H](C(=O)N[C@H](C(=O)N(C)[C@H](/C=C(\C)C(=O)O)C(C)C)C(C)(C)C)C(C)(C)c1ccccc1 | > 3000 | 1230 |  |  | 54 | 1420 |  |  |  |  |  |  |  |
|  |  | CS[C@H](C(=O)N[C@H](C(=O)N(C)[C@H](/C=C(\C)C(=O)O)C(C)C)C(C)(C)C)C(C)(C)c1ccccc1 | > 6000 | 1150 |  |  | 79 | 691 |  |  |  |  |  |  |  |
|  |  | CC[C@@H](C(=O)N[C@H](C(=O)N(C)[C@H](/C=C(\C)C(=O)O)C(C)C)C(C)(C)C)C(C)(C)c1ccccc1 | 5250 | 1200 |  |  | 54 | 912 |  |  |  |  |  |  |  |
